Assay results from ChEMBL document CHEMBL1124485, “6-Alkyl-N,N-disubstituted-2-pyridinamines as anticonvulsant agents” (1989).
Several values for one entry are separate records, joined by “and”; a condition that tells them apart may be missing. Equal entries are not always repeated.

Key:
Format in all cases: functional
Mus musculus [1] = assay: Lowest dose level at which mice fell off inverted screen during testing 120 min after intraperitoneal dosage
Outline: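 Male Swiss-Webster mice (22-32 g), N = 5 per dose, given 10, 30, 100, 300 mg/kg ip. Tested 120 min after dosing on an inverted wire mesh screen. Value is the lowest dose level at which two or more mice fell off.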

Mus musculus [2] = assay: Minimum effective dose at which mice were protected against tonic-extension produced by maximal electroshock during testing 120 min after intraperitoneal dosage; details: ip, 2 h, read-out: MED
Outline: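 Male Swiss-Webster mice (22-32 g), N = 5 per dose; dosed ip at 10, 30, 100, 300 mg/kg. Tested 120 min after dosing for protection against tonic extension from maximal electroshock. Value is the dose level at which two or more mice were protected.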

Mus musculus [3] = assay: Effective dose required to inhibit ataxia after intraperitoneal administration in experiment 2; details: ip
Outline: (§1)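 Ataxia in mice after ip dosing: in-house, falling from an inverted wire mesh screen (Swiss-Webster mice); in NINCDS studies, falling from a rotating rod (CF-1 mice, 30% polyethylene glycol vehicle). ED50 was obtained by quantal probit analysis.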

Mus musculus [4] = assay: Effective dose against convulsions induced by clonic pentylenetetrazole after intraperitoneal administration in experiment 1; details: ip
Outline: (§2)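 Male CF-1 mice (25-35 g) dosed ip. Pentylenetetrazol 85 mg/kg in 0.9% NaCl was given sc at the dorsal neck, and mice were observed 30 min. An anticonvulsant effect was prevention of all clonic seizures (≥5 s forelimb clonus). ED50 was obtained by quantal probit analysis; NINCDS testing used 30% polyethylene glycol vehicle.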

Mus musculus [5] = assay: Effective dose against convulsions induced by clonic pentylenetetrazole after intraperitoneal administration in experiment 2; details: ip; outline: as §2
Mus musculus [6] = assay: Effective dose against convulsions induced by maximal electroshock (MES) after intraperitoneal administration in experiment 1; details: ip
Outline: (§3)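 Mice dosed ip and challenged by maximal electroshock, scoring protection from seizures; N = 10 mice per time-course point. ED50 was obtained by quantal probit analysis. Swiss-Webster mice were used in-house; CF-1 mice were used in NINCDS testing, where drug was in 30% polyethylene glycol at 10 mL/kg.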

Mus musculus [7] = assay: Effective dose against convulsions induced by maximal electroshock (MES) after intraperitoneal administration in experiment 2; details: ip; outline: as §3
Mus musculus [8] = assay: Effective dose required for the inhibition of spontaneous locomotion after intraperitoneal administration in experiment 1; details: ip
Mus musculus [9] = assay: Effective dose required to inhibit ataxia after intraperitoneal administration in experiment 1; details: ip; outline: as §1
[10] = Protective index, ratio of ED50 ataxia and ED50 MES
Outline: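 Protective index is the ratio of the ataxia ED50 to the maximal electroshock ED50. Both were ip in mice and derived by quantal probit analysis.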

CCCCCc1cccc(N2CCNCC2)n1
MTC (Mus musculus [1]): 30 mg/kg
minimal effective dose (Mus musculus [2]): 10 mg/kg

c1ccc(CCc2cccc(N3CCNCC3)n2)cc1
MTC (Mus musculus [1]): 100 mg/kg
minimal effective dose (Mus musculus [2]): > 300 mg/kg

NC(=O)N1c2ccccc2C=Cc2ccccc21 [CARBAMAZEPINE]
ED50 (Mus musculus [3]): 72 mg/kg
ED50 (Mus musculus [4]): > 100 mg/kg
ED50 (Mus musculus [5]): > 100 mg/kg
ED50 (Mus musculus [6]): 9.8 mg/kg
ED50 (Mus musculus [7]): 8.8 mg/kg
ED50 (Mus musculus [8]): 50 mg/kg
ED50 (Mus musculus [9]): 41 mg/kg
Ratio [10]: 8.2

CCCCCCCc1cccc(N2CCCCC2)n1
MTC (Mus musculus [1]): >300 mg/kg
minimal effective dose (Mus musculus [2]): > 300 mg/kg

CCCCCCCc1cccc(N2CCN(C)CC2)n1.Cl
MTC (Mus musculus [1]): 300 mg/kg
minimal effective dose (Mus musculus [2]): 30 mg/kg

CCCCCCc1cccc(N2CCNCC2)n1
ED50 (Mus musculus [3]): 46 mg/kg
ED50 (Mus musculus [5]): > 100 mg/kg
ED50 (Mus musculus [6]): 7.3 mg/kg
ED50 (Mus musculus [7]): 16 mg/kg
ED50 (Mus musculus [8]): 20 mg/kg
ED50 (Mus musculus [9]): 22 mg/kg
MTC (Mus musculus [1]): 100 mg/kg
minimal effective dose (Mus musculus [2]): 10 mg/kg
Ratio [10]: 3 and 2.9

CC(C)(C)c1cccc(N2CCNCC2)n1.Cl
MTC (Mus musculus [1]): 30 mg/kg
minimal effective dose (Mus musculus [2]): > 300 mg/kg

Cc1cccc(N2CCNCC2)n1.Cl.Cl
MTC (Mus musculus [1]): 30 mg/kg
minimal effective dose (Mus musculus [2]): > 300 mg/kg

CCCCCCC(CCCCCC)c1cccc(N2CCNCC2)n1
MTC (Mus musculus [1]): 100 mg/kg
minimal effective dose (Mus musculus [2]): > 300 mg/kg

CCCCCCCCCCc1cccc(N2CCNCC2)n1
MTC (Mus musculus [1]): 100 mg/kg
minimal effective dose (Mus musculus [2]): 30 mg/kg

CC(C)c1cccc(N2CCNCC2)n1.Cl.Cl
MTC (Mus musculus [1]): 30 mg/kg
minimal effective dose (Mus musculus [2]): > 300 mg/kg

O=C1NC(=O)C(c2ccccc2)(c2ccccc2)N1 [PHENYTOIN]
ED50 (Mus musculus [3]): 65 mg/kg
ED50 (Mus musculus [5]): > 100 mg/kg
ED50 (Mus musculus [6]): 8 mg/kg
ED50 (Mus musculus [8]): > 65 mg/kg
ED50 (Mus musculus [9]): 82 mg/kg

CCCCCCCc1ccnc(N2CCNCC2)c1
MTC (Mus musculus [1]): 100 mg/kg
minimal effective dose (Mus musculus [2]): 30 mg/kg

CCCc1cccc(N2CCNCC2)n1.Cl
MTC (Mus musculus [1]): 3 mg/kg
minimal effective dose (Mus musculus [2]): 10 mg/kg

CCCCCCCc1cccc(N2CCCNCC2)n1
MTC (Mus musculus [1]): 100 mg/kg
minimal effective dose (Mus musculus [2]): 30 mg/kg

CCCCCCCCCc1cccc(N2CCNCC2)n1
ED50 (Mus musculus [3]): 42 mg/kg
ED50 (Mus musculus [5]): > 100 mg/kg
ED50 (Mus musculus [6]): 5.6 mg/kg
ED50 (Mus musculus [7]): 7.8 mg/kg
ED50 (Mus musculus [8]): 26 mg/kg
ED50 (Mus musculus [9]): 30 mg/kg
MTC (Mus musculus [1]): 30 mg/kg
minimal effective dose (Mus musculus [2]): 10 mg/kg
Ratio [10]: 5.4

CCCCCCCCc1cccc(N2CCNCC2)n1
MTC (Mus musculus [1]): 30 mg/kg
minimal effective dose (Mus musculus [2]): 10 mg/kg

CCCCCCCc1cccc(N2CCNCC2)n1
ED50 (Mus musculus [3]): 29 mg/kg
ED50 (Mus musculus [5]): 21 mg/kg
ED50 (Mus musculus [6]): 8.8 mg/kg
ED50 (Mus musculus [7]): 6.4 mg/kg
ED50 (Mus musculus [8]): 13 mg/kg
ED50 (Mus musculus [9]): 45 mg/kg
MTC (Mus musculus [1]): 100 mg/kg
minimal effective dose (Mus musculus [2]): 10 mg/kg
Ratio [10]: 5.1 and 4.5

CCCCCCCc1cccc(N2CCOCC2)n1
MTC (Mus musculus [1]): >300 mg/kg
minimal effective dose (Mus musculus [2]): 300 mg/kg

CCCCSc1cccc(N2CCNCC2)n1
MTC (Mus musculus [1]): 100 mg/kg
minimal effective dose (Mus musculus [2]): 100 mg/kg

CCCCc1cccc(N2CCNCC2)n1
MTC (Mus musculus [1]): 10 mg/kg
minimal effective dose (Mus musculus [2]): 30 mg/kg

Cl.c1cc(CC2CCCCC2)nc(N2CCNCC2)c1
MTC (Mus musculus [1]): 100 mg/kg
minimal effective dose (Mus musculus [2]): 100 mg/kg
